Measured values published in ChEMBL document CHEMBL1130202, “Biologically active heteroarotinoids exhibiting anticancer activity and decreased toxicity” (J Med Chem, 1997).
Active and inactive are the calls of the source. The rule behind the calls is not given here.

Key:
Mus musculus [1] = species: Mus musculus; test: Effect of compound on serum Alkaline phosphatase levels in mice at high dose on day 29; format: functional
Procedure, shortened: (§1)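 Male B6D2F1 mice dosed daily by oral gavage in corn oil at low, mid 1, mid 2 or high dose. Blood sampled on set days (8, 29, 36, 65) for clinical chemistry, serum alkaline phosphatase and triglycerides. Group mean ± SD reported as % relative to vehicle 1; significance p < 0.05 versus corn oil vehicle.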

Mus musculus [2] = species: Mus musculus; test: Compound toxicity determined by total dose to termination (day 25/65) in mid dose 1; format: functional
Procedure, shortened: (§2)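 Male B6D2F1 mice given daily oral gavage in corn oil; dosages increased during the study (day 30 or day 51 depending on compound). Cumulative dose in mg/kg administered up to termination (day 65, or day 25 for TTNPB 0.01/0.05 mg/kg/day groups).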

[3] = Mortality rate in mice in mid dose 2; format: ADME; conditions: mouse, in vivo
Procedure, shortened: (§3)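 Male B6D2F1 mice given compound daily by gavage in corn oil at the stated dose levels, with corn oil vehicle controls. Deaths counted as animals found dead or sacrificed moribund, with day(s) of death recorded. Heteroarotinoid groups ran to day 65 and low-dose reference groups to day 25.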

Mus musculus [4] = species: Mus musculus; test: Enlarged lymph in gross pathological observations in mice with hypervitaminosis A in mice at high dose with gross observations/total number of mice in group; 8/16; format: functional, organism-based
Mus musculus [5] = species: Mus musculus; test: Effect of compound on serum Alkaline phosphatase levels in mice at mid dose 2 on day 36; format: functional; procedure, shortened: as §1
Mus musculus [6] = species: Mus musculus; test: Effect of compound on white blood cells levels in mice at mid dose 2 on day 65; format: functional
Procedure, shortened: (§4)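 Male B6D2F1 mice were gavaged daily with compound in corn oil at low, mid 1, mid 2 or high dose. Serum triglycerides and circulating white blood cells were measured on the stated day (8, 29, 36, 65). Values are group mean ± SD expressed as % relative to corn-oil vehicle, with significance at p ≤ 0.05.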

[7] = Mortality rate in mice in low dose; format: ADME; conditions: mouse, in vivo; procedure, shortened: as §3
Mus musculus [8] = species: Mus musculus; test: Average number of fractures per mouse at mid dose 1
Mus musculus [9] = species: Mus musculus; test: Effect of compound on serum Alkaline phosphatase levels in mice at mid dose 1 on day 65; format: functional; procedure, shortened: as §1
[10] = Mortality rate in mice in high dose; format: ADME; conditions: mouse, in vivo; procedure, shortened: as §3
Mus musculus [11] = species: Mus musculus; test: Fracture incidence in mouse at mid dose 2; 6/7
Mus musculus [12] = species: Mus musculus; test: Effect of compound on Spleen to body weight ratios in mice at low dose on day 65; format: functional
Procedure, shortened: (§5)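 Male B6D2F1 mice dosed daily by gavage with compound in corn oil; vehicle 1 (corn oil) controls run to termination on day 65. Low, mid 1, mid 2 and high dose groups, with dosage increases partway through the study. Organ-to-body weight ratios (×1000) taken at necropsy on day 65, reported as mean ± SD for 4 to 8 animals and as % difference from vehicle.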

Mus musculus [13] = test: Average number of fractures per mouse at 0.8 mg/kg/day
Mus musculus [14] = test: Average number of fractures per mouse at 0.1 mg/kg/day
Mus musculus [15] = test: Average number of fractures per mouse at 0.4 mg/kg/day
Mus musculus [16] = test: Skin scaling at 0.8 mg/kg/day in mice with hypervitaminosis; 12/16; format: functional, organism-based
Mus musculus [17] = test: Fracture incidents in mouse at 0.05 mg/kg/day; 7/8
Mus musculus [18] = test: Effect of compound on right testicle to body weight ratios in mice at 0.1 mg/kg/day dose; all the animals died by day 65; format: functional, organism-based
Mus musculus [19] = test: Skin scaling at 0.4 mg/kg/day in mice with hypervitaminosis; 15/16; format: functional, organism-based
Mus musculus [20] = test: Enlarged spleen in gross pathological observations with hypervitaminosis A at 0.05 mg/kg/day dose with gross observations/total number of animals in group; 5/8; format: functional, organism-based
Mus musculus [21] = test: Calculated 30-day maximally tolerated dose based on 10% weight loss in mice at 0.01 mg/kg/day; format: functional
Mus musculus [22] = test: Fracture incidents in mouse at 0.8 mg/kg/day; 0/16
Mus musculus [23] = test: Enlarged spleen in Gross pathological observations with hypervitaminosis A in mice at 0.1 mg/kg/day dose with gross observations/total number of animals in group; 4/16; format: functional, organism-based
Mus musculus [24] = species: Mus musculus; test: Fracture incidence in mouse at low dose; 0/8
Mus musculus [25] = species: Mus musculus; test: Avoiding pressure on limbs in mice at low dose with Hypervitaminosis; 0/16; format: functional, organism-based; conditions: Limb
Mus musculus [26] = species: Mus musculus; test: Avoiding pressure on limbs in mice at mid dose 2 with Hypervitaminosis; 0/16; format: functional, organism-based; conditions: Limb
Mus musculus [27] = species: Mus musculus; test: Effect of compound on serum Alkaline phosphatase levels in mice at high dose on day 65; format: functional; procedure, shortened: as §1
Mus musculus [28] = species: Mus musculus; test: Enlarged lymph in gross pathological observations in mice with hypervitaminosis A in mice at high dose with gross observations/total number of mice in group; 1/16; format: functional, organism-based
Mus musculus [29] = species: Mus musculus; test: Skin scaling in mice at mid dose 2 with Hypervitaminosis; 0/16; format: functional, organism-based
Procedure, shortened: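 Male B6D2F1 mice were dosed daily by gavage in corn oil and observed for skin scaling of the ears, mouth, nose, eyelids, feet, tail or ventral body. Results are given as affected animals over animals in the group, with the day of first observation.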

Mus musculus [30] = species: Mus musculus; test: Enlarged lymph in gross pathological observations in mice with hypervitaminosis A at low dose with gross observations/total number of mice in group; 1/16; format: functional, organism-based
Mus musculus [31] = species: Mus musculus; test: Effect of compound on serum triglycerides levels in mice at low dose on day 8; format: functional; procedure, shortened: as §4
Mus musculus [32] = species: Mus musculus; test: Effect of compound on serum triglycerides levels in mice at low dose on day 36; format: functional; procedure, shortened: as §1
Mus musculus [33] = species: Mus musculus; test: Compound total dose to termination (day 25/65) in low dose; format: functional; procedure, shortened: as §2
Mus musculus [34] = species: Mus musculus; test: Effect of compound on white blood cells levels in mice at high dose on day 65; format: functional; procedure, shortened: as §4
Mus musculus [35] = species: Mus musculus; test: Effect of compound on Spleen to body weight ratios in mice at high dose on day 65; format: functional; procedure, shortened: as §5
Mus musculus [36] = species: Mus musculus; test: Effect of compound on serum triglycerides levels in mice at mid dose 1 on day 36; format: functional; procedure, shortened: as §4
Mus musculus [37] = species: Mus musculus; test: Effect of compound on serum triglycerides levels in mice at low dose on day 29; format: functional; procedure, shortened: as §1
Mus musculus [38] = species: Mus musculus; test: Effect of compound on right testicle to body weight ratios in mice at high dose on day 65; format: functional; procedure, shortened: as §5
Mus musculus [39] = species: Mus musculus; test: Effect of compound on serum triglycerides levels in mice at mid dose 2 on day 29; format: functional; procedure, shortened: as §4
Mus musculus [40] = species: Mus musculus; test: Enlarged spleen in Gross pathological observations in mice with hypervitaminosis A at low dose with gross observations/total number of mice in group; 0/16; format: functional, organism-based
Mus musculus [41] = species: Mus musculus; test: Compound total dose to termination (day 25/65) in mid dose 2; format: functional; procedure, shortened: as §2
Mus musculus [42] = species: Mus musculus; test: Average number of fractures per mouse at lmid dose 1
Mus musculus [43] = species: Mus musculus; test: Effect of compound on serum Alkaline phosphatase levels in mice at low dose on day 29; format: functional; procedure, shortened: as §1
Mus musculus [44] = species: Mus musculus; test: Enlarged lymph in gross pathological observations in mice with hypervitaminosis A at mid dose 1 with gross observations/total number of mice in group; 2/16; format: functional, organism-based
Mus musculus [45] = species: Mus musculus; test: Alopecia in mice observed at mid dose 1 with Hypervitaminosis; 2/16; format: functional, organism-based
Mus musculus [46] = species: Mus musculus; test: Skin scaling in mice at mid dose 1 with Hypervitaminosis; 0/16; format: functional, organism-based

| SMILES | Activity (Mus musculus [1]) | Mortality [3] | Activity (Mus musculus [5]) | Activity (Mus musculus [6]) | Mortality [7] | Activity (Mus musculus [8]) | Activity (Mus musculus [9]) | Mortality [10] | Activity (Mus musculus [12]) | Activity (Mus musculus [24]) | Activity (Mus musculus [25]) | Activity (Mus musculus [26]) | Activity (Mus musculus [27]) | Activity (Mus musculus [28]) | Activity (Mus musculus [29]) | Activity (Mus musculus [30]) | Activity (Mus musculus [31]) | Activity (Mus musculus [32]) | Total dose (Mus musculus [33]) | Activity (Mus musculus [34]) | further results |
| --- | --- | --- | --- | --- | --- | --- | --- | --- | --- | --- | --- | --- | --- | --- | --- | --- | --- | --- | --- | --- | --- |
| C/C(=C\c1ccc(C(=O)O)cc1)c1ccc2c(c1)C(C)(C)CCO2 | 103.1 | 4 day of death | 93.3 | 6.55 | 0 day of death | 1.9 | 123.1 | 8 day of death | 3.6 | – | – | – | – | – | – | – | – | – | – | – | Total dose (Mus musculus [2]): 294.2 mg/kg; Activity (Mus musculus [4]): Weak activity; Activity (Mus musculus [11]): Active |
| C/C(=C\c1ccc(C(=O)O)cc1)c1ccc2c(c1)C(C)(C)CCC2(C)C | – | – | – | – | – | – | – | – | – | – | – | – | – | – | – | – | – | – | – | – | Activity (Mus musculus [13]): 0; Activity (Mus musculus [14]): 2; Activity (Mus musculus [15]): 0.4; Activity (Mus musculus [16]): Active; Activity (Mus musculus [17]): Active; Activity (Mus musculus [18]): Toxic; Activity (Mus musculus [19]): Active; Activity (Mus musculus [20]): Weak activity; Max tolerated dose (Mus musculus [21]): >0.008 mg/kg; Activity (Mus musculus [22]): inactive; Activity (Mus musculus [23]): Weak activity |
| CC(/C=C/C=C(\C)c1ccc2c(c1)C(C)(C)CCS2)=C\C(=O)O | 94.6 | 0 day of death | 75.6 | – | 0 day of death | – | – | 0 day of death | – | inactive | inactive | inactive | 159 | inactive | inactive | inactive | 97.5 | 194.9 | 207.1 mg/kg | 4.18 | Activity (Mus musculus [35]): 2.6; Activity (Mus musculus [36]): 212.7; Activity (Mus musculus [37]): 176.4; Activity (Mus musculus [38]): 2.7; Activity (Mus musculus [39]): 153.4; Activity (Mus musculus [40]): inactive; Total dose (Mus musculus [41]): 828.4 mg/kg; Activity (Mus musculus [42]): 0; Activity (Mus musculus [43]): 94.9 |
| CC(/C=C/C=C(\C)c1ccc2c(c1)C(C)(C)CCO2)=C\C(=O)O | – | – | – | 4.51 | – | 0 | 127.1 | – | 2.3 | inactive | inactive | inactive | 156.8 | inactive | inactive | inactive | 96.8 | 187.1 | 207.1 mg/kg | 3.7 | Activity (Mus musculus [44]): inactive; Activity (Mus musculus [45]): inactive; Activity (Mus musculus [35]): 3; Activity (Mus musculus [36]): 202.8; Activity (Mus musculus [37]): 179.4; Activity (Mus musculus [38]): 3; Activity (Mus musculus [39]): 159.3; Activity (Mus musculus [40]): inactive; Activity (Mus musculus [46]): inactive; Total dose (Mus musculus [41]): 828.4 mg/kg; Activity (Mus musculus [43]): 96.8 |
